The list is not random: actives were taken first. Their share in the collection is about 1.9%.
M4 ag – agonists of human muscarinic M4 receptor (CHRM4) | CHO-K1 hM4/Gqi5, Fluo-8 calcium fluorescence; vehicle 0%, full acetylcholine response 100% | activation, % at 3 µM | 360,000 tested, 0.14% active | AID 624127;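 active = activation above the run mean over all test wells plus 3 SD, cut at about 32% in these data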;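 note: peak over basal fluorescence ratio per well then scaled between controls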
Target sequence (P08173 whole entry, looked up): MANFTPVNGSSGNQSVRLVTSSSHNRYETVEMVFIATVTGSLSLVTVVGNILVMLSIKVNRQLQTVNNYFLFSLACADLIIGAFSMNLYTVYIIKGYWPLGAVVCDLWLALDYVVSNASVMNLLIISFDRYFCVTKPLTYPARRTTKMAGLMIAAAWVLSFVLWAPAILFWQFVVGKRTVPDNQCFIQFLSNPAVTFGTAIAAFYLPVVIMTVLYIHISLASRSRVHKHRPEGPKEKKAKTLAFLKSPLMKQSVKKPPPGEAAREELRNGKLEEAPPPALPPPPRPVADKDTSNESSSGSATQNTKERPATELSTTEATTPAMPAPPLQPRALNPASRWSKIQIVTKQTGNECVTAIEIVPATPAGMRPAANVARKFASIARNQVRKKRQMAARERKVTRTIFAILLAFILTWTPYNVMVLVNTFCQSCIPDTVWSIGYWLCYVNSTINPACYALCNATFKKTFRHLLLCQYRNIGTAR
CHRM5 antagonist – blocks acetylcholine activation of human M5 receptor | P08912 | CHO-hM5 cells, Fluo-8 calcium fluorescence, ACh EC80 | inhibition, % at 3 µM | 360,000 tested, 0.59% active | AID 624040;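 active = inhibition above a per-plate cutoff, the mean of that plate's test compounds plus 3 SD, cut at about 27% in these data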
M4 PAM – potentiates acetylcholine response at human M4 receptor. activation, % at 3 µM. CHO-K1 hM4/Gqi5, Fluo-8 calcium fluorescence, ACh EC20; 0% = ACh EC20, 100% = maximal ACh. AID 624126. 360,000 tested, 0.4% active. P08173;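 active = activation above its plate's cutoff, the mean activation of sample wells plus 3 SD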
M5 ag – agonists of human muscarinic M5 receptor (CHRM5); P08912; activation, % at 3 µM; 360,000 tested, 0.19% active; CHO-K1 hM5 cells, Fluo-8 calcium fluorescence; 0% DMSO wells, 100% maximal acetylcholine response;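 active = activation above the run's mean over test compounds plus 3 SD, cut at about 23% in these data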;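 note: signal is peak over basal fluorescence ratio across the kinetic read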
M5 PAM – CHRM5 positive allosteric modulation. P08912. CHO-K1 hM5, Fluo-8 calcium, ACh EC20 PAM; 0% = ACh EC20, 100% = ACh EC100. activation, % at 3 µM. 360,000 tested, 0.3% active;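 active = activation above the run cutoff, the mean activation of all test compounds plus 3 SD, cut at about 18% in these data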
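System: CHO-K1 hM5 cells. Reagent: acetylcholine, EC20 level. Compound dosing: single dose, 3 µM nominal final test concentration. Timing: Post-acetylcholine fluorescence recording 140 s. Detection: Fluo-8 calcium fluorescence. Read-out: % activation, ACh-normalized. Benchmarks: ACh EC20 and EC100 wells. Repeats: singlicate, one well per test compound.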
CHRM4 antagonist – CHRM4 antagonism in calcium assay; P08173; CHO-hM4 cells, ACh EC80, Fluo-8 calcium fluorescence; inhibition, % at 3 µM; 360,000 tested, 0.73% active; AID 624125;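 active = inhibition above its plate's cutoff, the mean inhibition of sample wells plus 3 SD, cut at about 27% in these data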
Hits are given with their value; - = inactive.

SMILES	M4 ag	CHRM5 antagonist	M4 PAM	M5 ag	M5 PAM	CHRM4 antagonist
FC(F)(F)c1nc2ccccc2[nH]1	-	-	15	-	-	-
COc1ccc(CCNc2nc(C)nc3c2oc2ccccc23)cc1OC	-	32.5	-	-	-	-
O=C(Nc1ccccc1)/C(=C/c1cccnc1)NC(=O)c1ccccc1	-	-	-	-	-	-
Cc1ccc(-c2nc(CS(=O)CC(=O)NCc3ccc(Cl)cc3)c(C)o2)cc1 (centres undefined)	-	-	-	-	-	-
Cn1ccnc1SCC(=O)NC1CC1	-	-	49	-	-	-
O=C(N/N=C/c1ccc(N2CCOCC2)c([N+](=O)[O-])c1)c1ccc(F)cc1	-	-	-	-	-	-
CC1CC(=O)Nc2cc([N+](=O)[O-])ccc2N1 (centres undefined)	-	-	-	-	-	-
COc1ccc(CCN2C(=O)CC(Sc3ncccc3C(=O)O)C2=O)cc1OC (centres undefined)	-	-	32.5	-	25.8	-
Cc1ccnc2nc(C(=O)OCC(=O)NCc3cccc(Cl)c3)nn12	-	-	-	-	-	-
O=C(NCCN1CCN(c2cccc(Cl)c2)CC1)Nc1ccccc1	-	-	-	-	-	-
CCCCNC(=O)C(NC(=O)c1ccc(C)cc1)C(=O)c1ccccc1 (centres undefined)	-	-	-	-	-	-
Cc1nc2nc(SCC(=O)NCCCN3CCCCCC3)nn2c(C)c1Cc1ccccc1	-	-	-	-	-	38
CC(=O)c1sc(NC(=O)CCS(=O)(=O)c2ccccc2)nc1C	-	-	17.2	-	-	-
CCC(=O)OCCNc1cc(Sc2nc3ccccc3[nH]2)c2nonc2c1[N+](=O)[O-]	-	-	-	-	-	54
CCCCc1ccc(N/C(N)=N/c2nc(C)cc(C)n2)cc1	114	77	-	51	-	87
Cc1cc(C(=O)CN2C(=O)NC(C)(c3ccccc3)C2=O)c(C)n1CC1CCCO1 (centres undefined)	-	-	-	-	-	27
O=C(NNc1ccc(F)cc1F)c1c(F)cccc1Cl	-	-	-	-	-	-
CCOC(=O)Cc1csc(SCC(=O)Nc2cc(Cl)ccc2Oc2ccccc2)n1	-	-	-	-	-	45
COc1ccccc1Nc1nc(-c2ccc3c(c2)NC(=O)CO3)cs1	-	-	-	-	-	-
C[C@@H]1COC(=O)[C@@H](Cc2ccc(F)cc2)C/C=C\C[C@H](CC(=O)N(CCO)Cc2ccccc2)C(=O)N1	-	-	-	-	-	-
COc1ccc(-n2nnnc2C(c2cccc(OC)c2OC)N2CCN(C/C=C/c3ccccc3)CC2)cc1 (centres undefined)	-	-	-	-	-	-
O=C(Cc1ccccc1Cl)c1ccccc1	-	-	27	-	-	-
CCN(CC)C(=O)COc1cccc2ccccc12	-	-	29	-	-	-
